The values that follow come from paper PMC2903661 (Bioorganic & medicinal chemistry, 2010).

The target in series [1] is T1, CB2 receptors (Mus musculus, UniProt P47936). Put plainly: Baseline dissection biodistribution of [11C]1 in control CD1 mice. It counts as in vivo. To be noted: i.v., whole body time-activity curve. In a few lines: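 Male CD-1 mice (23-28 g) received the radiotracer (specific radioactivity ~150 GBq/μmol, in saline) by lateral tail vein. They were killed by cervical dislocation at various times after injection. Organs and brain were removed and dissected on ice, then weighed and gamma-counted (counting error below 3%) against injectate aliquots as standards. Uptake was expressed as %ID/g tissue.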
T1 sequence (P47936 whole entry): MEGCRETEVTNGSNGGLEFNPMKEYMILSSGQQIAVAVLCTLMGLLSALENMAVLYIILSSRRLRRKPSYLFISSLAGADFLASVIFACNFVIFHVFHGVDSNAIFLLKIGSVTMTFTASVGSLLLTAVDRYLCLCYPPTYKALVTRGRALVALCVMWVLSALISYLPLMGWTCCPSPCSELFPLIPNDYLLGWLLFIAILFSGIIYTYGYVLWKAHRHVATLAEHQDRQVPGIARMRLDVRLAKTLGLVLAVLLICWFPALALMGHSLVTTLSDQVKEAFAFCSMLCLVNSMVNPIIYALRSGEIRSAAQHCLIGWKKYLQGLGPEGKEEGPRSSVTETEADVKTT

For series [2], the target named is T1, CB2 receptors. It counts as in vivo, mice. An outline of the steps:
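Male CD1 mice got a single i.p. LPS dose (5 mg/kg in saline, strain O111:B4) 3 or 5 days before i.v. radiotracer; untreated CD1 mice served as controls. At 60 min, cerebellum, hippocampus, cortex, brainstem and rest of brain were dissected, weighed and gamma-counted. Uptake was %ID/g tissue (± SD, n=3), and regional ratios were taken as 5-day LPS over control.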

The target in series [3] is T1, CB2 receptors. As to the kind of experiment: Blocking dissection study in LPS-5-day-treated CD1 mice. It counts as in vivo. To be noted: for reduction of the specific binding of [11C]1 in whole brain: LPS-5-day mice, AM630 3 mg/kg or GW405833 2 mg/kg s.c., normalized uptake, 60 min, control CD1 mice as measure of non-specific binding. In a few lines: (§1)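 Control CD1 mice, or CD1 mice 5 days after a single i.p. LPS dose (5 mg/kg in saline, strain O111:B4), received AM630 3 mg/kg or GW405833 2 mg/kg s.c. in DMSO; controls got DMSO vehicle. Radiotracer (~150 GBq/μmol) was given i.v. 30 min later, and tissues were harvested at 60 min and gamma-counted. Whole-brain uptake was %ID/g per body weight normalized by blood; mean ± SD, n=3.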

Series [4] addresses T1, CB2 receptors. Put plainly: Blocking dissection study in control CD1 mice. It counts as in vivo. The following applies: AM630 3 mg/kg or GW405833 2 mg/kg s.c., 60 min. In a few lines: as §1
In series [5] the target is T1, CB2 receptors. It counts as in vivo. The following applies: APPswe/PS1dE9 mice.

Turning to `Cc1sc(=NC(=O)C2C(C)(C)C2(C)C)n(CCO[11CH3])c1C` [[^11C]1], the “uptake of [11C]1 in the brain” value at CB2 receptors [1] (brain) came out at 0.3 %ID/g tissue. Besides, the “uptake of [11C]1 in the heart” value at CB2 receptors [1] (heart) was determined as 0.7 %ID/g tissue. Also, the “uptake of [11C]1 in the intestine” value on CB2 receptors [1] (intestine) was 1.5 %ID/g tissue. The “uptake of [11C]1 in the kidney” value on CB2 receptors [1] (kidney) is given as 2.2 %ID/g tissue. For the same compound, at CB2 receptors [1] (liver), the “uptake of [11C]1 in the liver” value amounted to 4.9 %ID/g tissue. Also, the “uptake of [11C]1 in the spleen” value at CB2 receptors [1] (spleen) worked out at 1.3 %ID/g tissue. On CB2 receptors [2] (LPS-3-day-treated CD1 mice versus control, all brain regions), the “increase of brain uptake versus control mice, LPS three days before (Group 2)” value is “insignificant increase”. The “regional uptake ratio of Group 3 to Group 1, cerebellum” value on CB2 receptors [2] (LPS-5-day-treated versus control CD1 mice, %ID/g tissue, cerebellum) came out at 1.8. The “regional uptake ratio of Group 3 to Group 1, cortex” value at CB2 receptors [2] (LPS-5-day-treated versus control CD1 mice, %ID/g tissue, cortex) turned out to be 1.7. Also, on CB2 receptors [2] (LPS-5-day-treated versus control CD1 mice, %ID/g tissue, hippocampus), the “regional uptake ratio of Group 3 to Group 1, hippocampus” value is on record as 1.9. Further, the “regional uptake ratio of Group 3 to Group 1, rest of the brain” value at CB2 receptors [2] (LPS-5-day-treated versus control CD1 mice, %ID/g tissue, rest of the brain) is 1.5. In addition, the “specific CB2 cerebral uptake” value on CB2 receptors [3] (LPS-induced mouse model of neuroinflammation, summary) is on record as 78-84%.

`COc1ccc2c(c1)c(CCN1CCOCC1)c(C)n2C(=O)c1cccc(Cl)c1Cl` [GW405833]: on CB2 receptors [4], the “difference in normalized whole brain uptake between baseline and blockade” value is on record as “little difference”. At CB2 receptors [3], the “reduction of the specific binding of [11C]1 in whole brain” value came to 84%.

As to `COc1ccc(C(=O)c2c(C)n(CCN3CCOCC3)c3cc(I)ccc23)cc1` [AM630], the “difference in normalized whole brain uptake between baseline and blockade” value at CB2 receptors [4] is listed as “little difference”. Moreover, the “reduction of the specific binding of [11C]1 in whole brain” value at CB2 receptors [3] is 78%. Also, on CB2 receptors [5] (AM630, 60 min), the “reduction of radioactivity uptake by blockade in cerebellum and brainstem” value is “insignificant reduction”; the “reduction of radioactivity uptake by blockade in cortex and rest of brain” value was “significant reduction”. The “uptake difference between baseline and blockade, brainstem” value on CB2 receptors [5] (AM630 blockade, 60 min, brainstem) worked out at 29%. In addition, the “uptake difference between baseline and blockade, cerebellum” value on CB2 receptors [5] (AM630 blockade, 60 min, cerebellum) is given as 29%. In addition, at CB2 receptors [5] (AM630 blockade, 60 min, cortex), the “uptake difference between baseline and blockade, cortex” value came out at 36%. Besides, the “uptake difference between baseline and blockade, rest of brain” value on CB2 receptors [5] (AM630 blockade, 60 min, rest of brain) is 33%.
